MLL AF4-AF9 inh = MLL-AF4/AF9 protein interaction inhibition. AlphaScreen, biotin-AF4 peptide binding to FLAG-AF9. P42568. 0.47% of 350,000 active. AID 651704. inhibition, % at 10 µM;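 active = every replicate reaching a set inhibition limit, whatever the replicate mean, cut at about 25% in these data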
Ecoli rRNA inh = selective bacterial rRNA inhibition in E. coli. 1.6% of 350,000 active. E. coli WT GFP vs humanized-ribosome RFP mutants, fluorescence, 24 h; stronger effect = lower value; DMSO median 0, no signal -100. GFP signal change (wild-type ribosome), % (concentration not given with the values);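 active = significant combined selectivity score with lowered wild-type GFP, culture density cut under 30%, mutant RFP and density less affected; inactive = any of these conditions unmet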
RAD52 inh = blocks human RAD52 DNA annealing | P43351 | recombinant RAD52 DNA annealing, FRET fluorescence | inhibition, % at 18.7 µM | 0.46% of 360,000 active;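 active = every replicate showing at least 50% inhibition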
Target sequence (P43351 whole entry, looked up): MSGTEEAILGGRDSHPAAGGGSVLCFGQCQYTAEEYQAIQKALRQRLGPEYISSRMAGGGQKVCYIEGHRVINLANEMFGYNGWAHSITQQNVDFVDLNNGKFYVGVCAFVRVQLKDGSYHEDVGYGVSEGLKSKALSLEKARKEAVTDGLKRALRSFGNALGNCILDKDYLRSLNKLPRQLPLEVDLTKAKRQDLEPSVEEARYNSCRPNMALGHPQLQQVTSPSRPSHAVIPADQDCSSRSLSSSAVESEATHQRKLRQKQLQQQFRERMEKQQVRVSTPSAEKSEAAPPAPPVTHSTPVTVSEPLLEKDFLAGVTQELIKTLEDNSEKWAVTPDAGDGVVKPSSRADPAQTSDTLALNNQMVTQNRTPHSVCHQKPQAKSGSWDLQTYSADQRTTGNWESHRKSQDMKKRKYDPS
E-selectin induc = E-selectin induction on HUVECs. P16581. HUVEC E-selectin immunofluorescence imaging; normalized: neutral wells 0, TNF-alpha wells 100. activation, % at 7.58 µM. 0.37% of 260,000 active. AID 686992;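 active = mean E-selectin-positive cell signal at least 10% of the positive control, reached in at least 60% of replicates, without over 20% cell loss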
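Material: HUVEC primary endothelial cells; Amount: 3,000 cells per well; Dosing: single concentration; Medium: EGM-2 growth medium on 0.1% gelatin-coated wells; Read-out basis: percent E-selectin-positive cells; Signal: immunofluorescence imaging; Control set: TNF-alpha, DMSO.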
RAD54 inh = inhibitors of human RAD54 branch migration | RAD54 Holliday junction branch migration, FAM/BHQ fluorescence | 0.14% of 360,000 active | inhibition, % at 10.4 µM;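 active = mean normalized replicate activity at least 40 and at least half of replicates scoring 40 or more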;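 note: inhibitors cause a drop in the FAM fluorescence signal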
INS-1E GSIS act = primary screen for activators of insulin secretion dependent on glucose, INS-1E cells, GLuc reporter luminescence; activation, % at 16.6 µM; 0.61% of 370,000 active; INS-1E GLuc reporter insulin secretion, 2-3 h;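 active = lowest replicate activation of at least 40%, so every replicate reaches that level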
Numbers stand for hits; . = inactive; / = no result given. Shown are actives, neighbours in structure and some others; about 2.6% of the full set was active somewhere.

SMILES | MLL AF4-AF9 inh | Ecoli rRNA inh | RAD52 inh | E-selectin induc | RAD54 inh | INS-1E GSIS act
Cn1c2ccccc2c2cc(/C=N/NC(=O)c3cc(O)cc(O)c3)ccc21 | . | . | . | 74.3 | . | .
O=C(Nc1ccc(Nc2ccccc2)cc1)c1c(F)c(F)c(F)c(F)c1F | . | . | . | / | . | .
CO[C@H]1CN(C)C(=O)c2ccc(NS(=O)(=O)c3ccccc3C)cc2OC[C@@H](C)NC[C@H]1C | . | . | . | . | . | .
O=C(COn1nnc2ccc(S(=O)(=O)N3CCOCC3)cc21)Nc1c(F)c(F)c(F)c(F)c1F | . | -20 | . | / | . | .
c1ccc(-c2nn3c(-c4ccccc4)nnc3s2)cc1 | / | / | / | / | . | /
CC(C)(C)OC(=O)N1O[C@H]2C[C@@H]1[C@@H]1[C@@H]2N=NN1C12CC3CC(CC(C3)C1)C2 | . | . | . | . | . | 44.3
COc1ccc2c3c([nH]c2c1)[C@H](CO)N(S(C)(=O)=O)CC31CN(C(=O)Nc2ccccc2)C1 | . | . | . | . | / | .
CO[C@@H](CN(C)S(=O)(=O)c1ccc(C)cc1)[C@@H](C)CN(Cc1ccccc1Cl)[C@H](C)CO | . | . | . | . | . | .
Cc1ccc(S(=O)(=O)Nc2cccc3c2O[C@H](CN(C)S(=O)(=O)c2ccccc2)[C@H](C)CN([C@H](C)CO)C3=O)cc1 | . | . | . | . | . | .
O=c1c(Cl)c(NCCO)cnn1-c1cccc(Cl)c1 | . | . | . | / | / | 46
COc1ccc(CCn2ccc(O)c(Cc3ccc(Cl)cc3)c2=O)cc1OC | . | -29 | . | . | . | .
C[C@H]1CCCCO[C@@H](CN(C)CC2CCCCC2)[C@@H](C)CN([C@@H](C)CO)C(=O)c2cc(NC(=O)c3ccncc3)ccc2O1 | / | . | / | . | / | .
CC(/C=C/c1ccccc1)=N\Nc1nc(C)cc(C)n1 | / | / | / | / | . | .
Fc1ccc2cnc(CCO[C@H]3CCCCO3)cc2c1 | 49.3 | . | . | . | . | .
CC(C)NC(=O)N(C)C[C@H]1OCCCC[C@H](C)Oc2ccc(NS(=O)(=O)c3cccs3)cc2C(=O)N([C@@H](C)CO)C[C@H]1C | . | . | . | / | . | .
CC(C)C[C@H]1CN(CCCC[C@H]2CNC(=O)C(=O)N2CC2CCCCC2)C(=O)C(=O)N1Cc1ccccc1 | 27 | . | . | . | / | .
O=C1CCCN1C(=O)CSc1nnnn1-c1cccc(F)c1 | . | . | . | . | / | .
CC(=O)Nc1cccc(-c2csc(NCc3ccccc3)n2)c1 | . | -29.8 | . | . | / | .
CCN(c1ccccc1)S(=O)(=O)c1ccc(Cl)c(NC(=O)CSc2n[nH]c(N)n2)c1 | . | -19 | . | . | / | .
C[C@@H]1CN([C@@H](C)CO)S(=O)(=O)c2ccc(C#CC3CC3)cc2O[C@H]1CN(C)Cc1ccccc1 | . | . | . | . | . | .
COc1ccc(OCc2cn(CC(=O)c3ccc(O)cc3)nn2)cc1 | . | . | . | . | . | .
CN1CCN(C(=O)CSc2nc3c(c(=O)n(C)c(=O)n3C)n2C)CC1 | . | . | . | / | . | .
Cc1cnc(NC(=O)Cc2c[nH]c3ccccc23)s1 | . | -22.4 | . | / | . | .
COc1cccc(C(=O)N2C[C@H]3[C@@H](c4ccccc42)[C@@H](CO)N3Cc2cccnc2)c1 | . | . | . | . | . | .
O=C(Nc1ccc(F)cc1F)Nc1sccc1-c1nc2ccccc2s1 | . | -22 | . | . | / | .
SMILES | MLL AF4-AF9 inh | Ecoli rRNA inh | RAD52 inh | E-selectin induc | RAD54 inh | INS-1E GSIS act
CCOc1ccccc1-n1nnnc1SCC(=O)N1CCCC1=O | . | . | . | / | . | 51
O=C(NNC(=O)c1ccccc1O)c1ccc(Br)cc1 | . | -24 | . | / | . | .
Cc1ccc(NCc2nnc(SCC(=O)NNC(=O)Cc3ccccc3)n2C)cc1 | . | . | . | . | . | .
COc1ccccc1CNC(=O)CCn1c(=O)oc2ccccc21 | . | . | . | . | . | .
O=C(C[C@H]1CC[C@H]2[C@@H](COC[C@H](O)CN2S(=O)(=O)c2ccc(F)cc2)O1)NCC1CCCCC1 | 28 | . | 66 | . | . | .
Cc1ccc(Cl)cc1NC(=S)N(Cc1ccccc1)Cc1cccnc1 | . | -26.1 | . | / | / | .
O=C(C[C@@H]1C=C[C@@H](NC(=O)Nc2ccc(C(F)(F)F)cc2)[C@@H](CO)O1)NCc1ccccn1 | . | . | . | . | . | .
